system: Brassica rapa subsp. oleifera; assay: Herbicidal activity against Brassica rapa subsp. oleifera assessed as inhibition of fresh weed plant weight at 375 g/ha using pre-emergence treatment protocol; type: functional

SMILES | inhibition at 375 g/ha
C=CCN1C(=O)COc2cc(F)c(-n3nnc4nn(CC=C)cc4c3=O)cc21 | 100%

system: Digitaria sanguinalis; assay: Herbicidal activity against Digitaria sanguinalis (hairy crabgrass) assessed as inhibition of fresh weed plant weight at 93.75 g/ha using pre-emergence treatment protocol; type: functional

SMILES | inhibition at 93.75 g/ha
C=CCN1C(=O)COc2cc(F)c(-n3nnc4nn(CC=C)cc4c3=O)cc21 | 6.1%

system: Digitaria sanguinalis; assay: Herbicidal activity against Digitaria sanguinalis (hairy crabgrass) assessed as inhibition of fresh weed plant weight at 375 g/ha using pre-emergence treatment protocol; type: functional

SMILES | inhibition at 375 g/ha
C=CCN1C(=O)COc2cc(F)c(-n3nnc4nn(CC=C)cc4c3=O)cc21 | 40.8%

system: Digitaria sanguinalis; assay: Herbicidal activity against Digitaria sanguinalis (hairy crabgrass) assessed as inhibition of fresh weed plant weight at 1500 g/ha using pre-emergence treatment protocol; type: functional

SMILES | inhibition at 1500 g/ha
C=CCN1C(=O)COc2cc(F)c(-n3nnc4nn(CC=C)cc4c3=O)cc21 | 90%

system: Brassica rapa subsp. oleifera; assay: Herbicidal activity against Brassica rapa subsp. oleifera assessed as inhibition of fresh weed plant weight at 750 g/ha using post-emergence treatment protocol; type: functional
In short: (§1)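 Test compounds made up as emulsions by dissolving in 100 µL N,N-dimethylformamide, then adding a little Tween 20 and water. For post-emergence, weed seedlings at one leaf and one stem were sprayed at the same rates as the pre-emergence test. Fresh weight was recorded 15 days after treatment and expressed as percent inhibition versus controls. All treatments were run in triplicate.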

SMILES | inhibition at 750 g/ha
C=CCN1C(=O)COc2cc(F)c(-n3nnc4nn(CC=C)cc4c3=O)cc21 | 88.5%

system: Brassica rapa subsp. oleifera; assay: Herbicidal activity against Brassica rapa subsp. oleifera assessed as inhibition of fresh weed plant weight at 93.75 g/ha using post-emergence treatment protocol; type: functional; in short: as §1

SMILES | inhibition at 93.75 g/ha
C=CCN1C(=O)COc2cc(F)c(-n3nnc4nn(CC=C)cc4c3=O)cc21 | 10.2%

system: Amaranthus retroflexus; assay: Herbicidal activity against Amaranthus retroflexus assessed as inhibition of fresh weed plant weight at 750 g/ha using post-emergence treatment protocol; type: functional; in short: as §1

SMILES | inhibition at 750 g/ha
C=CCN1C(=O)COc2cc(F)c(-n3nnc4nn(CC=C)cc4c3=O)cc21 | 100%

system: Amaranthus retroflexus; assay: Herbicidal activity against Amaranthus retroflexus assessed as inhibition of fresh weed plant weight at 1500 g/ha using pre-emergence treatment protocol; type: functional

SMILES | inhibition at 1500 g/ha
C=CCN1C(=O)COc2cc(F)c(-n3nnc4nn(CC=C)cc4c3=O)cc21 | 100%

system: Digitaria sanguinalis; assay: Herbicidal activity against Digitaria sanguinalis (hairy crabgrass) assessed as inhibition of fresh weed plant weight at 1500 g/ha using post-emergence treatment protocol; type: functional; in short: as §1

SMILES | inhibition at 1500 g/ha
C=CCN1C(=O)COc2cc(F)c(-n3nnc4nn(CC=C)cc4c3=O)cc21 | 0%

system: Digitaria sanguinalis; assay: Herbicidal activity against Digitaria sanguinalis (hairy crabgrass) assessed as inhibition of fresh weed plant weight at 187.5 g/ha using post-emergence treatment protocol; type: functional; in short: as §1

SMILES | inhibition at 187.5 g/ha
C=CCN1C(=O)COc2cc(F)c(-n3nnc4nn(CC=C)cc4c3=O)cc21 | 0%

system: Amaranthus retroflexus; assay: Herbicidal activity against Amaranthus retroflexus assessed as inhibition of fresh weed plant weight at 93.75 g/ha using pre-emergence treatment protocol; type: functional

SMILES | inhibition at 93.75 g/ha
C=CCN1C(=O)COc2cc(F)c(-n3nnc4nn(CC=C)cc4c3=O)cc21 | 100%

system: Digitaria sanguinalis; assay: Herbicidal activity against Digitaria sanguinalis (hairy crabgrass) assessed as inhibition of fresh weed plant weight at 93.75 g/ha using post-emergence treatment protocol; type: functional; in short: as §1

SMILES | inhibition at 93.75 g/ha
C=CCN1C(=O)COc2cc(F)c(-n3nnc4nn(CC=C)cc4c3=O)cc21 | 0%

system: Echinochloa crus-galli; assay: Herbicidal activity against Echinochloa crus-galli (barnyard grass) assessed as inhibition of fresh weed plant weight at 375 g/ha using pre-emergence treatment protocol; type: functional; in short: as §1

SMILES | inhibition at 375 g/ha
C=CCN1C(=O)COc2cc(F)c(-n3nnc4nn(CC=C)cc4c3=O)cc21 | 27.9%

system: Brassica rapa subsp. oleifera; assay: Herbicidal activity against Brassica rapa subsp. oleifera assessed as inhibition of fresh weed plant weight at 750 g/ha using pre-emergence treatment protocol; type: functional

SMILES | inhibition at 750 g/ha
C=CCN1C(=O)COc2cc(F)c(-n3nnc4nn(CC=C)cc4c3=O)cc21 | 100%

system: Echinochloa crus-galli; assay: Herbicidal activity against Echinochloa crus-galli (barnyard grass) assessed as inhibition of fresh weed plant weight at 1500 g/ha using pre-emergence treatment protocol; type: functional

SMILES | inhibition at 1500 g/ha
C=CCN1C(=O)COc2cc(F)c(-n3nnc4nn(CC=C)cc4c3=O)cc21 | 100%

system: Brassica rapa subsp. oleifera; assay: Herbicidal activity against Brassica rapa subsp. oleifera assessed as inhibition of fresh weed plant weight at 187.5 g/ha using pre-emergence treatment protocol; type: functional

SMILES | inhibition at 187.5 g/ha
C=CCN1C(=O)COc2cc(F)c(-n3nnc4nn(CC=C)cc4c3=O)cc21 | 95.9%

system: Digitaria sanguinalis; assay: Herbicidal activity against Digitaria sanguinalis (hairy crabgrass) assessed as inhibition of fresh weed plant weight at 750 g/ha using post-emergence treatment protocol; type: functional; in short: as §1

SMILES | inhibition at 750 g/ha
C=CCN1C(=O)COc2cc(F)c(-n3nnc4nn(CC=C)cc4c3=O)cc21 | 0%

system: Digitaria sanguinalis; assay: Herbicidal activity against Digitaria sanguinalis (hairy crabgrass) assessed as inhibition of fresh weed plant weight at 187.5 g/ha using pre-emergence treatment protocol; type: functional

SMILES | inhibition at 187.5 g/ha
C=CCN1C(=O)COc2cc(F)c(-n3nnc4nn(CC=C)cc4c3=O)cc21 | 16.3%

system: Echinochloa crus-galli; assay: Herbicidal activity against Echinochloa crus-galli (barnyard grass) assessed as inhibition of fresh weed plant weight at 375 g/ha using post-emergence treatment protocol; type: functional; in short: as §1

SMILES | inhibition at 375 g/ha
C=CCN1C(=O)COc2cc(F)c(-n3nnc4nn(CC=C)cc4c3=O)cc21 | 17.2%

system: Brassica rapa subsp. oleifera; assay: Herbicidal activity against Brassica rapa subsp. oleifera assessed as inhibition of fresh weed plant weight at 187.5 g/ha using post-emergence treatment protocol; type: functional; in short: as §1

SMILES | inhibition at 187.5 g/ha
C=CCN1C(=O)COc2cc(F)c(-n3nnc4nn(CC=C)cc4c3=O)cc21 | 12.3%

Reference: ChEMBL document CHEMBL3044834, “Novel protoporphyrinogen oxidase inhibitors: 3H-pyrazolo[3,4-d][1,2,3]triazin-4-one derivatives” (J Agric Food Chem, 2008)
